# Measured values published in paper PMC2650427 (Bioconjugate chemistry, 2008).
# Read-outs that look alike come from different tables or passages of the source. Marks after values point to notes of the source that are not given here.
# Legend:
# Relaxivity = format: physicochemical; conditions: 100 mM phosphate buffer, pH 7.4, ambient temperature (~25 °C); saturation recovery; assessed in duplicate
# [1] = cited from earlier work
# [2] = calculated at 25 °C; cited from earlier work
# [3] = Determination of τm by 17O transverse relaxation rate measurements; format: physicochemical; conditions: variable temperature 17O NMR at 54 MHz, 15–20 mM, pH 7.40; calculated at 25 °C
# NIH/3T3 cells = test: MR imaging and T1 analysis of labelled cells; format: cell-based; conditions: 1.0 mM, 4 h, washes at 1 hour intervals, T1-weighted, 14.1 T
# [4] = In vitro cleavage by disulfide exchange with GSH; format: physicochemical; conditions: 1.0 mM in DPBS, 37 °C, 4 h; GSH at 4 times the contrast agent; HPLC-MS ion count
# Outline: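 Disulfide-linked Gd(III)-DTPA–octaarginine test compound was incubated with increasing GSH (0.25 to 4 equivalents) in 1.0 mM DPBS. Start times were staggered so each sample had 4 h at 37 °C before LC-MS. Separation used a C18 column (4.6 × 250 mm, 5 µm) at 1.0 mL/min with a water/MeCN gradient of 0–60% MeCN over 40 min. Total ion counts of the GSH-exchange product and of the starting material were compared.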
Molecule,"Relaxivity, 600 MHz (14.1 T) (Relaxivity) [mM⁻¹ s⁻¹]",q (number of bound water molecules) [1],τm (mean residence lifetime of coordinated water) [2],τm (mean residence lifetime of coordinated water) [3] [ns],MR image intensity after leaching (NIH/3T3 cells),Completeness of disulfide cleavage at 4:1 GSH [4]
O=C([O-])CN1CCN(CC(=O)[O-])CCN(CC(=O)O)CCN(CC(=O)[O-])CC1.[Gd+3] [Gd(III)-DOTA],2.12,1.2 ^d,243 ^e ns,,,
O=C([O-])CN(CCN(CC(=O)[O-])CC(=O)O)CCN(CC(=O)[O-])CC(=O)O.[Gd+3] [Gd(III)-DTPA],2.09,1.2 ^d,303 ^e ns,,,
Gd(III)-DOTA-SS-Arg8 [compound 3],3.52,,,840,little loss of signal intensity,
Gd(III)-DTPA-SS-Arg8 [compound 4],3.46,,,1327,little loss of signal intensity,complete cleavage is not obtainable
